Data taken from ChEMBL document CHEMBL4152266, “Insight into structural requirements for selective and/or dual CXCR3 and CXCR4 allosteric modulators” (Eur J Med Chem, 2018).
Activity calls are given as the source filed them. No cut-off for these calls is given here.

Columns and labels:
[1] = target: T1, C-X-C chemokine receptor type 3 (Homo sapiens) (UniProt P49682); assay: Agonist activity at PK1-tagged CXCR3 (unknown origin) expressed in HEK293T cells co-expressing beta-arrestin/beta-Gal enzyme chimera assessed as beta-arrestin recruitment at 10 uM after 4 hrs by chemiluminescence based beta-galactosidase reporter gene assay; assay type: functional, cell-based
T1 sequence (whole entry): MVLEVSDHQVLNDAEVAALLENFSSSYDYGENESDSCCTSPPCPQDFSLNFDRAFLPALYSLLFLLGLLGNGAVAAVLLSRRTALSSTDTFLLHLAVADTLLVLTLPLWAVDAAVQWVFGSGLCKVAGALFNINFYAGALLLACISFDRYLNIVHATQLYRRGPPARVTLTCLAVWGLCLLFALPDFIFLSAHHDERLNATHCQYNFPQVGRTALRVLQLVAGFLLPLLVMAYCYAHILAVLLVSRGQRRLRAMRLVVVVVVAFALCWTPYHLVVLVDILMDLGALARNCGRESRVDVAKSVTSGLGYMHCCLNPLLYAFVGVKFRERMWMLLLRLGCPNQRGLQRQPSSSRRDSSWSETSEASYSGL
Method in brief: (§1)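 PathHunter β-arrestin 2 recruitment at CXCR3 by β-gal fragment complementation, chemiluminescent read-out, compounds at 10 µM. Inhibition mode is scaled between CXCL11 50 nM (100%) and (±)-NBI-74330 10 µM (full inhibition). Agonism tested without chemokine. Mean ± S.E.M., three experiments in triplicate.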

[2] = target: T1, C-X-C chemokine receptor type 3 (Homo sapiens); assay: Negative allosteric modulation of CXCR3 (unknown origin) expressed in HEK293T cells assessed as inhibition of CXCL11-induced reduction in forskolin-mediated cAMP accumulation at 10 uM after 20 mins by BRET assay relative to control; assay type: functional, cell-based
Method in brief: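 CXCR3 antagonism in whole-cell BRET cAMP assay, compounds at 10 µM. NetBRET signal expressed as percent, scaled between CXCL11 50 nM (100%) and cRAMX3 10 µM (0%). Mean ± S.E.M. of three experiments in triplicate.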

[3] = target: T1, C-X-C chemokine receptor type 3 (Homo sapiens); assay: Agonist activity at CXCR3 (unknown origin) expressed in HEK293T cells assessed as inhibition of forskolin-mediated cAMP accumulation at 10 uM after 20 mins by BRET assay; assay type: functional, cell-based
[4] = target: T1, C-X-C chemokine receptor type 3 (Homo sapiens); assay: Negative allosteric modulation of CXCR3 in human PBMC assessed as inhibition of CXCL11-induced migration at 30 uM preincubated for 1 hr followed by CXCL11 addition measured after 3 hrs by flow cytometry based transwell assay relative to control; assay type: functional, cell-based
Method in brief: (§2)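 Human PBMCs, CXCR3 expression confirmed by flow cytometry, pre-treated with compound (30 or 150 µM) then allowed to migrate toward CXCL11 in a transwell. Cells in the lower chamber counted by flow cytometry (60 s counts). Mean ± SD of four independent experiments; unpaired t test.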

[5] = target: T1, C-X-C chemokine receptor type 3 (Homo sapiens); assay: Negative allosteric modulation of CXCR3 in human PBMC assessed as inhibition of CXCL11-induced migration at 150 uM preincubated for 1 hr followed by CXCL11 addition measured after 3 hrs by flow cytometry based transwell assay relative to control; assay type: functional, cell-based; method in brief: as §2
[6] = target: T1, C-X-C chemokine receptor type 3 (Homo sapiens); assay: Negative allosteric modulation of CXCR3 (unknown origin) expressed in HEK293T cells assessed as inhibition of CXCL11-induced reduction in forskolin-mediated cAMP accumulation after 20 mins by BRET assay; assay type: functional, cell-based
Method in brief: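 CXCR3 dose-response in BRET cAMP assay against CXCL11 at 50 nM, cRAMX3 as reference. Data fitted with a ternary complex allosteric model to give pKB and cooperativity α. Mean ± S.E.M., three experiments in triplicate.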

[7] = target: T2, C-X-C chemokine receptor type 4 (Homo sapiens, UniProt P61073); assay: Agonist activity at CXCR4 (unknown origin) expressed in HEK293T cells assessed as inhibition of forskolin-mediated cAMP accumulation at 10 uM after 20 mins by BRET assay; assay type: functional, cell-based
Method in brief: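 Agonism screen in BRET-based cAMP assay, compounds at 10 µM applied without chemokine. For CXCR4, CXCL12 at 20 nM serves as positive control. Mean of three experiments, each in triplicate.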

[8] = target: T2, C-X-C chemokine receptor type 4; assay: Negative allosteric modulation of CXCR4 (unknown origin) expressed in HEK293T cells assessed as inhibition of CXCL12-induced reduction in forskolin-mediated cAMP accumulation after 20 mins by BRET assay; assay type: functional, cell-based
Method in brief: (§3)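 Dose-response in CXCR4 BRET cAMP assay with CXCL12 at 20 nM, IT1t as reference. Analysis uses ternary complex allosteric model; where signal-to-noise was poor, nonlinear regression with Hill slope fixed at 1 gave approximate pEC50. Three experiments in triplicate.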

[9] = target: T1, C-X-C chemokine receptor type 3 (Homo sapiens); assay: (§4) Positive allosteric modulation of PK1-tagged CXCR3 (unknown origin) expressed in HEK293T cells co-expressing beta-arrestin/beta-Gal enzyme chimera assessed as increase in CXCL11-induced beta-arrestin recruitment at 10 uM after 4 hrs by chemiluminescence based beta-galactosidase reporter gene assay; assay type: functional, cell-based; method in brief: as §1
[10] = target: T1, C-X-C chemokine receptor type 3 (Homo sapiens); assay: as §4, with “Negative” for “Positive”, “inhibition of” for “increase in”, “assay relative to control” for “assay”; assay type: functional, cell-based; method in brief: as §1
[11] = target: T2, C-X-C chemokine receptor type 4; assay: Positive allosteric modulation of CXCR4 (unknown origin) expressed in HEK293T cells assessed as increase in CXCL12-induced reduction in forskolin-mediated cAMP accumulation at 10 uM after 20 mins by BRET assay relative to control; assay type: functional, cell-based; design: scale not given: the % may be the effect or the level left
[12] = target: T2, C-X-C chemokine receptor type 4; assay: Agonist activity at CXCR4 (unknown origin) expressed in HEK293T cells assessed as inhibition of forskolin-mediated cAMP accumulation after 20 mins by BRET assay; assay type: functional, cell-based; method in brief: as §3
[13] = target: T2, C-X-C chemokine receptor type 4; assay: Negative allosteric modulation of CXCR4 (unknown origin) expressed in HEK293T cells assessed as inhibition of CXCL12-induced reduction in forskolin-mediated cAMP accumulation at 10 uM after 20 mins by BRET assay relative to control; assay type: functional, cell-based
Method in brief: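 CXCR4 antagonism in BRET cAMP assay, compounds at 10 µM. NetBRET expressed as percent, scaled between CXCL12 20 nM (100%) and IT1t 10 µM (0%). Mean ± S.E.M. of three experiments in triplicate.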

[14] = target: T2, C-X-C chemokine receptor type 4; assay: Negative allosteric modulation of CXCR4 in human CD4+ T cells assessed as inhibition of CXCL12-induced migration at 150 uM preincubated for 1 hr followed by CXCL12 addition measured after 3 hrs by flow cytometry based transwell assay relative to control; assay type: functional, cell-based
Method in brief: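 Isolated human CD4+ T cells, CXCR4 expression checked by flow cytometry, pre-treated with compound at 150 µM, then transwell migration toward CXCL12. Migrated cells in the lower chamber counted by flow cytometry over 60 s. Mean ± SD of four independent experiments; unpaired t test.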

[15] = target: T1, C-X-C chemokine receptor type 3 (Homo sapiens); assay: Negative allosteric modulation of CXCR3 (unknown origin) expressed in HEK293 cell membranes assessed as inhibition of CXCL11-induced [35S]GTPgammaS binding preincubated for 30 mins followed by [35S]GTPgammaS addition measured after 30 mins; assay type: functional
[16] = target: T2, C-X-C chemokine receptor type 4; assay: Negative allosteric modulation of CXCR4 (unknown origin) expressed in HEK293 cell membranes assessed as inhibition of CXCL12-induced [35S]GTPgammaS binding preincubated for 30 mins followed by [35S]GTPgammaS addition measured after 30 mins; assay type: functional

T2 sequence (P61073 whole entry): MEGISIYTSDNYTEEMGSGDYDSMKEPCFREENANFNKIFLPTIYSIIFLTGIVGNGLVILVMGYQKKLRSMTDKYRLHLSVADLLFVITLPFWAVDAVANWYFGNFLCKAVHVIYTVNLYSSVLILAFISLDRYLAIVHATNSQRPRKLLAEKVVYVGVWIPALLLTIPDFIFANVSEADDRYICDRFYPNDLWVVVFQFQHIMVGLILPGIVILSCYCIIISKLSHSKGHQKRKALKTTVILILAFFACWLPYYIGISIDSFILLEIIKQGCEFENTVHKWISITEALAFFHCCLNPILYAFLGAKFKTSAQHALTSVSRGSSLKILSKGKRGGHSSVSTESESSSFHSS

SMILES	Activity [1]	inhibition [2]	inhibition [3]	pKb [8]	Activity [9]	inhibition [10]	inhibition [13]	further results
O=C(c1ccc(-n2cccn2)nc1)N1CCC(N(Cc2ccccc2)Cc2ccc(Cl)c(Cl)c2)CC1	inactive	> 50%	inactive					inhibition [4]: > 10%; inhibition [5]: > 20%
CCOc1ccc(-n2c(C(C)N(CC3CCN(C)CC3)C(=O)Cc3ccc(F)c(C(F)(F)F)c3)nc3ncccc3c2=O)cc1 (stereo not given)		100%						pKb [6]: 7.33
O=C(NCCCNc1ccc(Cl)cc1)c1ccc(-n2cccn2)nc1				4.64	inactive			inhibition [7]: Active
O=C(NC1CCN(Cc2ccc(Cl)cc2)CC1)c1ccc(-n2cccn2)nc1	inactive	> 50%	inactive	5.6	inactive			inhibition [7]: Active; inhibition [4]: 80%; inhibition [5]: 80%
O=C(c1ccc(-n2cccn2)nc1)N1CCC(N(Cc2ccccc2)Cc2ccc(Cl)cc2)CC1	inactive		inactive			≥ 20%		
O=C(c1ccc(-n2cccn2)nc1)N1CCC(NCc2ccccc2)CC1	inactive		inactive		inactive			Activity [11]: Active; inhibition [7]: Active; EC50 [12]: 5.89 µM
O=C(c1ccc(-n2cccn2)nc1)N1CCC(N(Cc2ccccc2)Cc2ccc(F)c(F)c2)CC1	inactive		inactive			≥ 20%		
COc1ccc(CN2CCN(C(=O)c3ccc(-n4cccn4)nc3)CC2)cc1		> 60%		6.09	inactive		> 50%	pKb [6]: 6.15; inhibition [4]: > 10%; inhibition [5]: > 20%; inhibition [14]: > 80%
O=C(NCCCN(CCc1ccccc1)c1ccccc1)c1ccc(-n2cccn2)nc1				6.13	inactive		> 50%	inhibition [14]: > 80%
COc1ccc(CN(Cc2ccccc2)C2CCN(C(=O)c3ccc(-n4cccn4)nc3)CC2)cc1	inactive		inactive	5.83	inactive	≥ 20%	> 50%	inhibition [14]: 100%
O=C(c1ccc(-n2cccn2)nc1)N1CCN(Cc2ccc(Cl)cc2)CC1		> 60%				inactive		pKb [6]: 6.35; inhibition [4]: > 10%; inhibition [5]: > 20%
O=C(NC1CCN(Cc2ccc(F)c(F)c2)CC1)c1ccc(-n2cccn2)nc1	inactive	> 50%	inactive					inhibition [4]: > 10%; inhibition [5]: > 20%
CCOc1ccc(-n2c(C(C)N(Cc3cccnc3)C(=O)Cc3ccc(F)c(C(F)(F)F)c3)nc3ncccc3c2=O)cc1 (racemic)						100%		
CCN(CCCNC(=O)c1ccc(-n2cccn2)nc1)c1ccccc1		inactive					inactive	pKb [15]: 8.82; pKb [16]: 8.72
O=C(c1ccc(-n2cccn2)nc1)N1CCN(Cc2ccc(Cl)c(Cl)c2)CC1				6.5	inactive		> 50%	inhibition [14]: > 80%
O=C(NCCCN(Cc1ccccc1)c1ccccc1)c1ccc(-n2cccn2)nc1				6.04	inactive		> 50%	inhibition [14]: > 80%
O=C(c1ccc(-n2cccn2)nc1)N1CCC(N(Cc2ccccc2)Cc2ccccc2)CC1	inactive		inactive			≥ 20%		
CC1(C)CN2C(CS/C(=N\C3CCCCC3)NC3CCCCC3)=CSC2=N1				8.54				Activity [11]: 100%
O=C(NCCCNc1ccccc1)c1ccc(-n2cccn2)nc1					inactive			inhibition [7]: Active; EC50 [12]: 9.55 µM
